Converted amounts (≈) assume the structure as drawn.
What was measured:
[1] = tested on: Candida albicans; experiment: Antifungal activity against Candida albicans isolate 18 expressing wild type 1,3-beta-glucan synthase grown on RPMI media after 24 hrs by EUCAST microdilution method; details: isolate 18, 24 h
[2] = tested on: Candida albicans; experiment: Antifungal activity against Candida albicans isolate B311 expressing wild type 1,3-beta-glucan synthase grown on AM3 media after 48 hrs by EUCAST microdilution method; format: functional; details: isolate B311, 24 h, in the assay text read “24 hrs” for “48 hrs”
Outline: (§1)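 EUCAST (AFST-EUCAST) broth microdilution with caspofungin at 0.015 to 8 μg/ml final, in AM3 with glucose added to 2% final. Final inoculum was 10⁵ yeast cells/ml, with microplates prepared in batches and stored at −20°C. Plates were incubated at 35°C in humid ambient air and read spectrophotometrically after shaking at 24 h and 48 h. MIC was ≥50% growth reduction versus drug-free well; 90% end point also read at both times.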

[3] = tested on: Candida albicans; experiment: Antifungal activity against Candida albicans isolate 5 expressing wild type 1,3-beta-glucan synthase grown on RPMI media after 24 hrs by EUCAST microdilution method; details: isolate 5, 24 h
[4] = tested on: Candida albicans; experiment: Antifungal activity against Candida albicans isolate 13 expressing wild type 1,3-beta-glucan synthase grown on AM3 media after 48 hrs by EUCAST microdilution method; format: functional; details: isolate 13, 24 h, in the assay text read “after 24 hrs” for “after 48 hrs”
Outline: as §1

[5] = tested on: Candida albicans; experiment: Antifungal activity against Candida albicans isolate 22 harboring 1,3-beta-glucan synthase HS1 point mutant grown on AM3 media after 24 hrs by EUCAST microdilution method; details: isolate 22, 24 h
[6] = tested on: Pichia kudriavzevii; experiment: Antifungal activity against Candida krusei isolate 1 harboring 1,3-beta-glucan synthase HS1 point mutant grown on RPMI media after 24 hrs by EUCAST microdilution method; details: isolate 1, 24 h
[7] = tested on: Candida albicans; experiment: Antifungal activity against Candida albicans isolate 14 expressing wild type 1,3-beta-glucan synthase grown on RPMI media after 24 hrs by EUCAST microdilution method; details: isolate 14, 24 h
[8] = tested on: Candida albicans; experiment: Antifungal activity against Candida albicans isolate 13 expressing wild type 1,3-beta-glucan synthase grown on RPMI media after 24 hrs by EUCAST microdilution method; details: isolate 13, 24 h
[9] = tested on: Candida tropicalis; experiment: Antifungal activity against Candida tropicalis ATCC 750 expressing wild type 1,3-beta-glucan synthase grown on AM3 media after 48 hrs by EUCAST microdilution method; format: functional; details: ATCC 750, 24 h, in the assay text read “24 hrs” for “48 hrs”
Outline: as §1

[10] = tested on: Candida albicans; experiment: Antifungal activity against Candida albicans isolate 6 expressing wild type 1,3-beta-glucan synthase grown on AM3 media after 48 hrs by EUCAST microdilution method; format: functional; details: isolate 6, 24 h, in the assay text read “after 24 hrs” for “after 48 hrs”
Outline: as §1

SMILES: CC[C@H](C)C[C@H](C)CCCCCCCCC(=O)N[C@H]1C[C@@H](O)[C@@H](NCCN)NC(=O)[C@@H]2[C@@H](O)CCN2C(=O)[C@H]([C@H](O)CCN)NC(=O)[C@H]([C@H](O)[C@@H](O)c2ccc(O)cc2)NC(=O)[C@@H]2C[C@@H](O)CN2C(=O)[C@H]([C@@H](C)O)NC1=O [CASPOFUNGIN]
- MIC [1]: 1 µg/mL (≈ 0.915 µM)
- MIC [2]: 0.06 µg/mL (≈ 0.0549 µM)
- MIC [3]: 0.5 µg/mL (≈ 0.457 µM)
- MIC [4]: 0.03 µg/mL (≈ 0.0274 µM)
- MIC [5]: 1 µg/mL (≈ 0.915 µM)
- MIC [6]: 8 µg/mL (≈ 7.32 µM)
- MIC [7]: 1 µg/mL (≈ 0.915 µM)
- MIC [8]: 0.5 µg/mL (≈ 0.457 µM)
- MIC [9]: 0.06 µg/mL (≈ 0.0549 µM)
- MIC [10]: 0.03 µg/mL (≈ 0.0274 µM)
